Shown are actives, neighbours in structure and some others; about 8.9% of the full set was active somewhere.
Dynein transport: blocks dynein driven cargo transport along microtubules | 3617.4 mouse cells, GR-EGFP nuclear translocation imaging; test concentration mostly 20 µM; stimulated with dexamethasone, 1 µM; active compounds read low | z-score, hits read low | actives 0.47% (n = 220,000);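 active = plate z-score of nuclear minus cytoplasmic receptor signal below a set negative limit, without overly bright fluorescence or cell loss, cut at about -3.5 in these data, passing the limit was not always enough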;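 note: z-score of nuclear minus cytoplasmic ring GR-EGFP intensity difference per well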
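medium = tetracycline-free induction medium containing charcoal-stripped FBS | probe or stimulus = dexamethasone, 1.0 µM final | timing = 48 h induction, then 1 h compound, then 30 min agonist, 37 °C | detection = automated 10x imaging of fixed Hoechst-stained cells | read-out basis = nuclear versus cytoplasmic GR-EGFP signal, averaged per well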
MT stabilizer: microtubule stabilization, imaging screen | HeLa tubulin immunostaining HCS, 24 h; share of cells brighter than vehicle mean+2SD | % tubulin-high responders, % at 10 µM | actives 0.83% (n = 200,000) | AID 2205;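 active = plate Z-score above 3 for both tubulin-high and condensed-nucleus cell shares, with cell loss under 80%, at 10 µM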;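 note: anti alpha tubulin signal scored within the nucleus-defined area of each cell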
Lmaj promast: reduces viability of Leishmania major promastigotes. resazurin fluorescence viability. inhibition, % at 10 µM. actives 9% (n = 200,000); in the data active = inhibition above about 50%;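 note: promastigotes grown with compound for 44 hours at 28 °C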
HSV replic up: increases HSV replication in cells; maximum fold increase; HSV replication augmentation in cells, fold increase; actives 0.005% (n = 220,000); in the data active = maximum fold increase above about 1.5; tested in PC3 cells
b-catenin transl: modulators of beta-catenin nuclear translocation; HeLa beta-catenin nuclear translocation, immunofluorescence imaging; nuclear translocation activity, % at 5 µM; actives 0.3% (n = 190,000);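 active = nuclear translocation activity above 50% at 5 µM, with a well cell count of 50 or more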;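 note: per-cell ratio of nuclear to cytoplasmic median beta-catenin stain intensity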
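Test system: human HeLa cells, endogenous beta-catenin. Times: 24 h compound exposure, 37°C. Measured by: beta-catenin immunofluorescence imaging with DAPI.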
Hits are given with their value; i = inactive; ? = inconclusive; nt = not tested or not shown.

SMILES	Dynein transport	MT stabilizer	Lmaj promast	HSV replic up	b-catenin transl
O=C(CN1CCN(C/C=C/c2ccccc2)CC1)Nc1cc([N+](=O)[O-])ccc1Cl	i	i	56	i	nt
Cc1ccc(Nc2ncnc3c2oc2ccccc23)cc1	i	i	i	nt	nt
COC(=O)CSC1=C(C#N)C(c2ccccc2)CC(=O)N1 (centres undefined)	i	i	i	i	nt
O=C1N(C2CCCC2)C[C@@H]2C[C@@H](c3cn[nH]c3-c3ccc(Cl)cc3)N3CCC[C@@]123	i	i	i	i	i
CC1(C)CC(=O)C2=C(C1)NC(SCC(N)=O)=C(C#N)C21CCCCC1	i	i	i	i	i
Cc1ccc2cc(S(=O)(=O)NCCCN3CCOCC3)ccc2c1	i	i	93	i	i
C=C1C(=O)O[C@@H]2C[C@@H](C)[C@@H]3C=CC(=O)[C@@]3(C)[C@@H](OC(C)=O)[C@H]12	-3.62	nt	nt	i	i
COc1cccc(CN2CCN(C(=S)NCc3ccc(Cl)cc3)CC2)c1	i	i	89	i	i
O=C(O)c1ccccc1/C=N/Nc1nc(N2CCCCC2)nc(N2CCCCC2)n1	i	i	i	i	i
COc1ccc(NC(=O)NCCCN2CCC(Cc3ccccc3)CC2)cc1	i	nt	nt	i	i
COc1ccc(-c2noc(CSc3nnc(Cc4ccccc4)n3-c3ccc(Cl)cc3)n2)cc1	i	i	i	i	nt
COc1ccc(-c2c(N)n[nH]c2C)cc1OC	i	i	i	i	i
COC(C/C=C\[C@@H](O)[C@H](C)OCc1ccccc1)OC	nt	nt	nt	i	nt
Cn1c(-c2cc(Cl)ccc2O)nc2c1c(=O)[nH]c(=O)n2Cc1ccccc1	i	i	53.8	i	i
Cc1cccc(C)c1NC(=O)c1cccc(COc2cc(Cl)ccc2Cl)c1	i	i	i	i	i
COc1ccc(C(CC(=O)c2ccc(C)cc2)C(C#N)C#N)cc1OC (centres undefined)	i	i	90	i	i
COc1cccc(CNc2ccc(C)c(Cl)c2)c1	i	i	i	i	i
CN(c1ccc(C(=O)NCCSCc2ccccc2)cc1)S(=O)(=O)c1ccccc1	i	i	82	i	i
O=C(NCCCn1ccnc1)c1cc2nc(-c3ccc(Br)cc3)cc(C(F)(F)F)n2n1	i	i	99.4	i	i
CC(C)c1ccccc1NC(=O)COC(=O)c1ccc(Cl)c(S(=O)(=O)N2CCCCCC2)c1	i	i	60	i	i
C=CCOc1nc2c(c(=O)n(C)c(=O)n2C)n1Cc1c(Cl)cccc1Cl	i	i	64.3	i	i
O=C1NC(c2ccccc2)=C(c2nc3ccccc3s2)C(c2ccc(F)cc2)N1 (centres undefined)	i	i	51	i	i
Cc1ccccc1NC(=S)N1CCN(Cc2ccc3c(c2)OCO3)CC1	i	i	i	i	i
Cc1cc(C)c(S(=O)(=O)Nc2ccc(O)cc2)cc1C	i	i	i	i	i
O=C(NC(=S)NC1CCCCCC1)c1cncc(Br)c1	i	i	61	i	i
SMILES	Dynein transport	MT stabilizer	Lmaj promast	HSV replic up	b-catenin transl
COc1cc2cc(CN(C(=O)NC3CCCCC3)C3CCCC3)c(=O)[nH]c2cc1OC	i	i	i	i	i
COCCN1C=C(C(=O)OC)C(c2ccccc2Cl)C(C(=O)OC)=C1	i	i	i	i	i
CCOc1ccc(C(=O)NC2=NCCS2)cc1	i	i	i	i	i
O=[N+]([O-])c1cccc(/C=N/Nc2nc(NCc3ccccc3)nc(N3CCOCC3)n2)c1O	i	i	99	i	i
O=C(Nc1ccc(F)cc1)Nc1cc(OCC(F)(F)F)cc(OCC(F)(F)F)c1	i	i	99	i	i
CCCc1cc(=O)[nH]c(SCC)n1	i	i	i	i	nt
COc1ccc(C(NC(=O)C(C)C)c2ccc3cccnc3c2O)cc1 (centres undefined)	i	nt	nt	i	i
Cc1ccc2oc(=O)c3cnn(CC(=O)N(CCN(C)C)Cc4ccco4)c3c2c1	i	i	i	i	nt
Nc1nonc1-c1nc2ccccc2n1CC(=O)NC1CCCC1	i	i	i	i	i
Cn1c(N2CCOCC2)c(/C=N/OC(=O)c2ccc(F)cc2)c2ccccc21	i	i	100	i	i
Cc1ccc(OCCN2CCN(CC(O)Cn3c4ccccc4c4ccccc43)CC2)cc1 (centres undefined)	i	i	77	i	i
Cc1ccc(NC(=O)NCC2CCN(Cc3cccc(Cl)c3)CC2)c(Cl)c1	i	i	84.4	i	i
Cc1cc(C)n(/N=C/c2cccc([N+](=O)[O-])c2)c(=O)c1	i	i	i	i	i
COc1ccc(-c2ccc([C@H]3[C@@H]4C=CCC[C@@]4(C)C(=O)N3Cc3ccccc3)c(F)c2)cc1OC	i	nt	nt	i	i
COc1ccc2cc(CN(CCc3ccccc3)Cc3nnnn3Cc3ccco3)c(=O)[nH]c2c1	i	i	100.0	i	i
COc1ccc(NC(=S)N(CCCN2CCC(C)CC2)Cc2cccs2)cc1	i	i	i	i	nt
Fc1ccc(NC(=S)N2CCOCC2)cc1Cl	i	i	i	i	i
Oc1ccc(Br)cc1/C=N/Nc1nc(N2CCCCC2)nc(N2CCOCC2)n1	i	i	91	i	i
CCOC(=O)Cc1nnc(NC(=O)C(CC)Sc2nc(C)cc(=O)[nH]2)s1 (centres undefined)	i	i	i	i	i
S=C(NC1CCCCC1)N1CCOCCOCCN(C(=S)NC2CCCCC2)CCOCCOCC1	i	nt	nt	i	i
O=S1(=O)C=C(Sc2nc3cc(Cl)ccc3o2)c2ccccc21	i	i	79.9	i	i
N#CC1=C(N)Oc2cc(N)ccc2C1C1CCCCC1 (centres undefined)	i	46	i	i	nt
COc1ccc(OC)c(/C=C/C(=O)c2ccc(Cl)cc2)c1	i	i	100.2	i	i
COc1ccc(-c2cnc(NCc3cc4c(cc3[N+](=O)[O-])OCO4)n2C)cc1	i	i	98	i	i
N#CC1=C(SCC(=O)Nc2ccccc2)NC(=O)CC1c1ccco1 (centres undefined)	i	50.0	i	i	nt
SMILES	Dynein transport	MT stabilizer	Lmaj promast	HSV replic up	b-catenin transl
CCCCn1c(=O)[nH]c(=O)c2c1nc(-c1ccccc1F)n2Cc1ccccc1	i	i	i	i	i
CCOC(=O)c1c(NC(=O)Cc2cccs2)sc2c1CCCC2	i	i	i	i	i
CCN(CC)S(=O)(=O)c1cc(NC(=O)C(C)N2CCN(Cc3ccc4c(c3)OCO4)CC2)ccc1C (centres undefined)	i	i	88	i	i
COC(=O)c1c(NC(=O)COC(=O)[C@@H](NS(=O)(=O)c2ccc(C)cc2)C(C)C)sc2c1CCC2	i	i	94	i	i
C=CCc1ccccc1OCC(O)CNC (centres undefined)	i	i	i	i	i
Cc1ccc(/C=C/c2nc3ccccc3[nH]2)o1	i	i	i	?	i
N#C[C@H]1[C@H](c2ccccc2)[C@](C#N)(C(=O)c2ccccc2)[C@@H]2C=Cc3ccccc3N21	i	25	i	nt	78
O=C(/C=C/c1ccccc1)N1CCN(C(=O)c2ccco2)CC1	i	i	i	i	i
C=CCOc1c(Cl)cc(C2NC(=O)NC(C)=C2C(=O)OC)cc1Cl (centres undefined)	i	23	i	i	i
